According to ChEMBL document CHEMBL1944524, “Synthesis and structure-activity relationship of 5-pyridazin-3-one phenoxypiperidines as potent, selective histamine H(3) receptor inverse agonists” (Bioorg Med Chem Lett, 2012):
Activity calls are given as the source filed them. No cut-off for these calls is given here.

What was measured:
[1] = test system: Rattus norvegicus; experiment: Inhibition of RAMH-induced water drinking in ip dosed rat dipsogenia model; type: functional
Method in brief: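 Rat dipsogenia model: water drinking induced by H3 agonist R-alpha-methylhistamine; test article given ip beforehand; inhibition of drinking measured and ED50 (mg/kg) derived.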

[2] = test system: Salmonella typhimurium; experiment: Genotoxicity against Salmonella Typhimurium TA1537 by Ames test in the absence of rat liver S9 fraction; type: toxicity, organism-based; settings: salmonella enterica subsp. enterica serovar typhimurium
[3] = AUC in rat at 10 mg/kg, po; type: ADME, organism-based; parameters: dose 10 mg/kg, route oral; settings: plasma
Method in brief: (§1)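 Rat PK study, dosed 1 mg/kg iv plus 10 or 5 mg/kg po. iv vehicle 3% DMSO, 30% solutol, 67% phosphate buffered saline; oral vehicle 50% Tween 80, 40% propylene carbonate, 10% propylene glycol.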

[4] = test system: Salmonella typhimurium; experiment: Genotoxicity against Salmonella Typhimurium TA1535 by Ames test in the absence of rat liver S9 fraction; type: toxicity, organism-based; settings: salmonella enterica subsp. enterica serovar typhimurium
[5] = Oral bioavailability in rat at 10 mg/kg; type: ADME, organism-based; settings: in vivo; method in brief: as §1
[6] = test system: Salmonella typhimurium; experiment: Genotoxicity against Salmonella Typhimurium TA98 by Ames test in the absence of rat liver S9 fraction; type: toxicity, organism-based; settings: salmonella enterica subsp. enterica serovar typhimurium
[7] = Plasma protein binding in rat; type: ADME, cell-free; settings: read-out: PPB (converted)
Method in brief: (§2)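 In vitro binding to plasma proteins of rat, dog and human; percent bound.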

[8] = test system: Rattus norvegicus; experiment: Toxicity in Sprague-Dawley rat assessed as hypersomnolence at 1 to 30 mg/kg, ip after 4 hrs; type: organism-based; parameters: dose 1-30 mg/kg, route intraperitoneal; settings: in vivo
[9] = molecular target: Histamine H4 receptor (Homo sapiens) (UniProt Q9H3N8); experiment: Inhibition of human histamine H4 receptor at 10 uM
Sequence of Histamine H4 receptor (Homo sapiens) (Q9H3N8 whole entry): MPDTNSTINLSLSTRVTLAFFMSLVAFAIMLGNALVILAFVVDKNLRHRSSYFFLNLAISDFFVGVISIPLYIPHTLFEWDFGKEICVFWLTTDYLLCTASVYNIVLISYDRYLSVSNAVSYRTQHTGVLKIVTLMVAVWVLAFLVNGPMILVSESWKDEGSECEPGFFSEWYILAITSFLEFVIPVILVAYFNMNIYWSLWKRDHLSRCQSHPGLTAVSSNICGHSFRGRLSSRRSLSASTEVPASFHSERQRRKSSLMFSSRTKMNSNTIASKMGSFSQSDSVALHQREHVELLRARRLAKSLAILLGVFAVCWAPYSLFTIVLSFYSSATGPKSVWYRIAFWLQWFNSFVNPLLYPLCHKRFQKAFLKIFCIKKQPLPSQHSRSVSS
Method in brief: (§3)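 Selectivity screen against human H1, H2 and H4 receptors; percent inhibition at 10 µM.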

[10] = Clearance in rat at 1 mg/kg, iv; type: ADME, organism-based; parameters: dose 1 mg/kg, route intravenous; settings: in vivo; method in brief: as §1
[11] = molecular target: Histamine H3 receptor (Rattus norvegicus, UniProt Q9QYN8); experiment: Displacement of [3H]N-alpha-methylhistamine from rat histamine H3 receptor expressed in CHO cells; type: cell-based
Sequence of Histamine H3 receptor (Rattus norvegicus, UniProt Q9QYN8) (Q9QYN8 whole entry): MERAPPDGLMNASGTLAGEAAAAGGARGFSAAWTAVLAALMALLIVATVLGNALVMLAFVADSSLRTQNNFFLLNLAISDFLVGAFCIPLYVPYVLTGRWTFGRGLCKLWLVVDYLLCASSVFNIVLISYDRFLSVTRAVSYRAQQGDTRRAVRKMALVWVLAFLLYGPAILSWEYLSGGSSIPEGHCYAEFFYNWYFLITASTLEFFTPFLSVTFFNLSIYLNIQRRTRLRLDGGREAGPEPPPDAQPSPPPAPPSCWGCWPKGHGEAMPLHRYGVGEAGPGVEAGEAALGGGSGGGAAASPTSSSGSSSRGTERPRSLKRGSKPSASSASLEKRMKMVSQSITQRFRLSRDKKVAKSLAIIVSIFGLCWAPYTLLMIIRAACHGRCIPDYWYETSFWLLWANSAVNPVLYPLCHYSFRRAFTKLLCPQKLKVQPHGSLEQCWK

[12] = Ratio of drug level in brain to plasma in rat at 10 mg/kg, ip after 6 hrs; type: ADME, organism-based; parameters: dose 10 mg/kg, route intraperitoneal; settings: read-out: BPR
Method in brief: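 Brain and plasma levels measured in rat 6 h after a 10 mg/kg ip dose; value is brain/plasma ratio.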

[13] = test system: Rattus norvegicus; experiment: Wake promoting activity in Sprague-Dawley rat EEG/EMG sleep-wake model assessed as slow-wave sleep onset time at 3 mg/kg, ip after 4 hrs (reference value: 34.9 +/- 5.1 mins); type: functional; settings: route intraperitoneal
Method in brief: (§4)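 Male Sprague Dawley rats surgically implanted for chronic EEG and EMG recording; test agent given ip, vehicle group as control; n = 6-7/group. […] Mean + SEM; Dunnett's test versus vehicle.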

[14] = Tmax in rat at 10 mg/kg, po; type: ADME, organism-based; parameters: dose 10 mg/kg, route oral; settings: in vivo; method in brief: as §1
[15] = molecular target: Histamine H1 receptor (Homo sapiens) (UniProt P35367); experiment: Inhibition of human histamine H1 receptor at 10 uM; method in brief: as §3
Sequence of Histamine H1 receptor (Homo sapiens) (P35367 whole entry): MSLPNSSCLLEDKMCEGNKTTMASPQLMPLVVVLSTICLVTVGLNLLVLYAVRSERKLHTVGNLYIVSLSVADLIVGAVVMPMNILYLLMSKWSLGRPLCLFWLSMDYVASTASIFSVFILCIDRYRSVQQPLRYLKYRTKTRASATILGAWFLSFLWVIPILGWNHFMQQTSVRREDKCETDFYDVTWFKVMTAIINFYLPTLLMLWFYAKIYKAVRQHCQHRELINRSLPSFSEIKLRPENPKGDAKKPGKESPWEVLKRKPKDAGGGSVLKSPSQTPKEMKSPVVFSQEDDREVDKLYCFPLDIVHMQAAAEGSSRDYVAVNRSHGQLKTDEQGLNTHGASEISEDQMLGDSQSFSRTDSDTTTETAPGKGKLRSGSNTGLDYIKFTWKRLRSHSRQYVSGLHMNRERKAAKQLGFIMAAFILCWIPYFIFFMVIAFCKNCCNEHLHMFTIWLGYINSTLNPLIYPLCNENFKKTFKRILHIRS

[16] = Half life in rat liver microsomes; type: ADME, Microsome
Method in brief: (§5)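 Stability in liver microsomes from rat, dog or human; half-life (min) determined.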

[17] = Genotoxicity against mouse lymphocytes by micronuclei test in the absence of rat liver S9 fraction; type: toxicity, cell-based; settings: lymphocyte
[18] = molecular target: T1, Histamine H3 receptor (Homo sapiens, UniProt Q9Y5N1); experiment: Displacement of [3H]N-alpha-methylhistamine from human histamine H3 receptor expressed in CHO cells; type: cell-based
T1 sequence (Q9Y5N1 whole entry): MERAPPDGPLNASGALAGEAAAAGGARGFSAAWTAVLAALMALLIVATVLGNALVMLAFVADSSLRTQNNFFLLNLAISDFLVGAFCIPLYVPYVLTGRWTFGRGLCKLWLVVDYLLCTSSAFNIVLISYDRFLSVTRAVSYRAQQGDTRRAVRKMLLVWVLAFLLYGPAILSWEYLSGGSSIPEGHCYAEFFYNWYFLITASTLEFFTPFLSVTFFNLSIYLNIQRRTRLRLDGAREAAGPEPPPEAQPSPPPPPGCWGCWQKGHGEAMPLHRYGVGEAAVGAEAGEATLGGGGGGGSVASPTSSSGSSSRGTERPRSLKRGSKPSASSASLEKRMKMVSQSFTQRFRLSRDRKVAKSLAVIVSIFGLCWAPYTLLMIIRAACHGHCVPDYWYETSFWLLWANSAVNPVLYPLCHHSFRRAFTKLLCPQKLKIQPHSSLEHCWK

[19] = Half life in dog liver microsomes; type: ADME, Canis lupus familiaris, Microsome; method in brief: as §5
[20] = Cmax in rat at 10 mg/kg, po; type: ADME, organism-based; parameters: dose 10 mg/kg, route oral; settings: in vivo; method in brief: as §1
[21] = test system: Rattus norvegicus; experiment: Wake promoting activity in Sprague-Dawley rat EEG/EMG sleep-wake model assessed as maximum cumulative wake time at 30 mg/kg, ip up to 17 hrs; type: functional, organism-based; parameters: dose 30 mg/kg
[22] = Inhibition of cytochrome P450; type: ADME
Method in brief: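 CYP inhibition assessed against 5 CYP isoforms; IC50 determined.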

[23] = test system: Salmonella typhimurium; experiment: Genotoxicity against Salmonella Typhimurium TA100 by Ames test in the presence of rat liver S9 fraction; type: toxicity, organism-based; settings: salmonella enterica subsp. enterica serovar typhimurium
[24] = test system: Rattus norvegicus; experiment: Wake promoting activity in Sprague-Dawley rat EEG/EMG sleep-wake model assessed as slow-wave sleep onset time at 1 mg/kg, ip after 4 hrs (reference value: 34.9 +/- 5.1 mins); type: functional; settings: route intraperitoneal; method in brief: as §4
[25] = Half life in rat at 1 mg/kg, iv; type: ADME, organism-based; parameters: dose 1 mg/kg, route intravenous; settings: in vivo; method in brief: as §1
[26] = Plasma protein binding in human; type: ADME, cell-free; settings: read-out: PPB (converted); method in brief: as §2
[27] = Genotoxicity against mouse lymphocytes by micronuclei test in the presence of rat liver S9 fraction; type: toxicity, Lymphocyte
[28] = test system: Salmonella typhimurium; experiment: Genotoxicity against Salmonella Typhimurium TA98 by Ames test in the presence of rat liver S9 fraction; type: toxicity, organism-based; settings: salmonella enterica subsp. enterica serovar typhimurium
[29] = Volume of distribution in rat at 1 mg/kg, iv; type: ADME, organism-based; parameters: dose 1 mg/kg, route intravenous; settings: in vivo; method in brief: as §1
[30] = test system: Rattus norvegicus; experiment: Wake promoting activity in Sprague-Dawley rat EEG/EMG sleep-wake model assessed as increase in wake time at 10 mg/kg, ip after 4 hrs; type: functional; settings: route intraperitoneal
Method in brief: (§6)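 Male Sprague Dawley rats surgically implanted for chronic EEG/EMG recording; ip dosing during normal quiet period; cumulative wake time over 4 h post dose vs vehicle; n = 6-7/group, mean + SEM, Dunnett's test vs vehicle.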

[31] = Aqueous solubility of the compound at pH 7.4; type: physicochemical; settings: buffer
Method in brief: (§7)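 Water solubility measured at pH 2 and at pH 7.4, in […].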

[32] = test system: Rattus norvegicus; experiment: Wake promoting activity in Sprague-Dawley rat EEG/EMG sleep-wake model assessed as increase in wake time at 30 mg/kg, ip after 4 hrs relative to control; type: functional; settings: route intraperitoneal; method in brief: as §4
[33] = Half life in human liver microsomes; type: ADME, Microsome; method in brief: as §5
[34] = Inhibition of alpha-adrenergic receptor at 10 uM
Method in brief: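 Broad panel of 101 GPCRs, ion channels and enzymes; percent inhibition at 10 µM.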

[35] = test system: Salmonella typhimurium; experiment: Genotoxicity against Salmonella Typhimurium TA1535 by Ames test in the presence of rat liver S9 fraction; type: toxicity, organism-based; settings: salmonella enterica subsp. enterica serovar typhimurium
[36] = Plasma protein binding in dog; type: ADME, cell-free, Canis lupus familiaris; settings: read-out: PPB (converted); method in brief: as §2
[37] = Apparent permeability of the compound across human Caco2 cells; type: ADME, cell-based; settings: Caco-2
Method in brief: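 Caco-2 monolayer permeability; apparent permeability (Papp, cm/s) reported.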

[38] = test system: Salmonella typhimurium; experiment: Genotoxicity against Salmonella Typhimurium TA1537 by Ames test in the presence of rat liver S9 fraction; type: toxicity, organism-based; settings: salmonella enterica subsp. enterica serovar typhimurium
[39] = molecular target: Voltage-gated inwardly rectifying potassium channel KCNH2 (Homo sapiens, UniProt Q12809); experiment: Inhibition of human ERG by patch clamp assay
Sequence of Voltage-gated inwardly rectifying potassium channel KCNH2 (Q12809 whole entry): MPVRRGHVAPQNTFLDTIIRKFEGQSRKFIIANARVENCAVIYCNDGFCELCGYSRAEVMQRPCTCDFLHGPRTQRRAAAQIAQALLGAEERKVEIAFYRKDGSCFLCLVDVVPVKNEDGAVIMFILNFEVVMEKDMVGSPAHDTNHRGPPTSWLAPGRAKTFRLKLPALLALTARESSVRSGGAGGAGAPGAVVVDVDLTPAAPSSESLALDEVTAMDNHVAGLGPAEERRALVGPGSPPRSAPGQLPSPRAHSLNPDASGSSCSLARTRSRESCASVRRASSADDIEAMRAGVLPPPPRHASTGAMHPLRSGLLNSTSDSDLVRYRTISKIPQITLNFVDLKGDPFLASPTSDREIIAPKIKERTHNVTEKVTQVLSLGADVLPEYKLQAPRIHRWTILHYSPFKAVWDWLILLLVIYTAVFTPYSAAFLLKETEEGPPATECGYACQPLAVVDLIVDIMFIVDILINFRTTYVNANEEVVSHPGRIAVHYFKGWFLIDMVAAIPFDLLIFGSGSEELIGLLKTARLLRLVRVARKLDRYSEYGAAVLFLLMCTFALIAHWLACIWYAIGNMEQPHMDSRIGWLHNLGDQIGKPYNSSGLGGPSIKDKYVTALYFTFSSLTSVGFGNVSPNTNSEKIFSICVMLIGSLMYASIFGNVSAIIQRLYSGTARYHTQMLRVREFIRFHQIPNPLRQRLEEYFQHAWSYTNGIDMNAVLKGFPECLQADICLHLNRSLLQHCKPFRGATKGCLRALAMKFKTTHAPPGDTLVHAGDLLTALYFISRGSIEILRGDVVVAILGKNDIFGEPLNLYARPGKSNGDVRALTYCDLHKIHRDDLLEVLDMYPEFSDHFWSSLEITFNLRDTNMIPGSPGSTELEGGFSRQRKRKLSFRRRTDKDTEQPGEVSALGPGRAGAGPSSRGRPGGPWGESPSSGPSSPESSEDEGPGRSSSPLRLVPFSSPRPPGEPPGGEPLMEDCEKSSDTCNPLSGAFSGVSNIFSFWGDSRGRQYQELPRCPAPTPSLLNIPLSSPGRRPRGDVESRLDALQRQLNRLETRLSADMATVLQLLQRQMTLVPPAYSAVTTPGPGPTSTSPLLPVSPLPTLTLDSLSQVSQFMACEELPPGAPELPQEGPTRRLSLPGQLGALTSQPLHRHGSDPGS

[40] = test system: Rattus norvegicus; experiment: Wake promoting activity in Sprague-Dawley rat EEG/EMG sleep-wake model assessed as increase in wake time at 30 mg/kg, ip after 4 hrs; type: functional; settings: route intraperitoneal; method in brief: as §6
[41] = test system: Salmonella typhimurium; experiment: Genotoxicity against Salmonella Typhimurium TA102 by Ames test in the absence of rat liver S9 fraction; type: toxicity, organism-based; settings: salmonella enterica subsp. enterica serovar typhimurium
[42] = molecular target: Histamine H2 receptor (Homo sapiens) (UniProt P25021); experiment: Inhibition of human histamine H2 receptor at 10 uM; method in brief: as §3
Sequence of Histamine H2 receptor (Homo sapiens) (P25021 whole entry): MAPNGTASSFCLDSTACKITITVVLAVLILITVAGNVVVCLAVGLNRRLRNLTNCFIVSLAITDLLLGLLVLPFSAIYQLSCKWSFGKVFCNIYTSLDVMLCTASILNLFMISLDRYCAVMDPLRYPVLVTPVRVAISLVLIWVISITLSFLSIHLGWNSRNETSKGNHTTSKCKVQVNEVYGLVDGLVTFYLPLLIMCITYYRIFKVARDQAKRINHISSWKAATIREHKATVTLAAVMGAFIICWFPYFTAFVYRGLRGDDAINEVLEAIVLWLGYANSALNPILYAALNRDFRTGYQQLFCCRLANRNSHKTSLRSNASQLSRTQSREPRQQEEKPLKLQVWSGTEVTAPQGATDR

[43] = test system: Salmonella typhimurium; experiment: Genotoxicity against Salmonella Typhimurium TA100 by Ames test in the absence of rat liver S9 fraction; type: toxicity, organism-based; settings: salmonella enterica subsp. enterica serovar typhimurium
[44] = molecular target: T1, Histamine H3 receptor; experiment: Inverse agonist activity at human histamine H3 histamine receptor by [35S]GTPgammaS binding assay; type: functional
Method in brief: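 Functional assay measuring [35S]GTPγS binding at the human H3 receptor. Inverse agonist potency is reported as an EC50.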

[45] = Aqueous solubility of the compound at pH 2; type: physicochemical; settings: buffer; method in brief: as §7
[46] = test system: Salmonella typhimurium; experiment: Genotoxicity against Salmonella Typhimurium TA102 by Ames test in the presence of rat liver S9 fraction; type: toxicity, organism-based; settings: salmonella enterica subsp. enterica serovar typhimurium
[47] = test system: Rattus norvegicus; experiment: Wake promoting activity in Sprague-Dawley rat EEG/EMG sleep-wake model assessed as maximum cumulative wake time at 30 mg/kg, ip at 6 hrs; type: functional; settings: route intraperitoneal

With `Cc1n[nH]c(=O)cc1-c1ccc(OC2CCN(C3CCC3)CC2)cc1` the ED50 [1] was 0.02 mg/kg, the Activity [2] was “Non-toxic” and the AUC [3] was 4870 ng·h/mL. For the same compound, the Activity [4] was “Non-toxic”, the bioavailability [5] was 68% and the Activity [6] was “Non-toxic”. The fraction unbound [7] was 0.46, the Activity [8] was “Non-toxic” and the inhibition [9] was under 20%. The clearance [10] was 25 mL/min/kg, the Ki [11] was 6 nM and the Kp at 6 h [12] was 2.3. The Time [13] was 45 min, the Tmax [14] was 1 h and the inhibition [15] was under 20%. The half-life [16] was over 0.667 h, the Activity [17] was “Non-toxic” and the Ki [18] was 5 nM. For the same compound, the half-life [19] was over 0.667 h, the Cmax [20] was 673 ng/mL and the Activity [21] was “Active”. For the same compound, the IC50 [22] was over 30000 nM, the Activity [23] was “Non-toxic” and the Time [24] was 35.3 min. The half-life [25] was 1.5 h, the fraction unbound [26] was 0.42 and the Activity [27] was “Non-toxic”. For the same compound, the Activity [28] was “Non-toxic”, the Vd [29] was 3.4 L/kg and the Time [30] was 167 min. It also gave a solubility [31] of over 140 µg/mL, an Activity [32] of 178% and a half-life [33] of over 0.667 h. For the same compound, the inhibition [34] was over 50%, the Activity [35] was “Non-toxic” and the fraction unbound [36] was 0.57. The Papp [37] was 14.9 ×10⁻⁶ cm/s, the Activity [38] was “Non-toxic” and the IC50 [39] was 7000 nM. For the same compound, the Time [40] was 226 min, the Activity [41] was “Non-toxic” and the inhibition [42] was under 20%. For the same compound, the Activity [43] was “Non-toxic”, the EC50 [44] was 1.1 nM and the solubility [45] was over 140 µg/mL. For the same compound, the Activity [46] was “Non-toxic” and the Time [47] was 163 min.
